Source: PubChem (Johns Hopkins Ion Channel Center)
hERG protect – hERG (human) protection from proarrhythmic block. Q12809. CHO-hERG, FluxOR thallium flux, dofetilide IC70 present. activation (rescue from dofetilide block), less the hit threshold, % at 10 µM. 310,000 compounds, 0.51% hits. AID 1511;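 active means activation above the mean of controls blocked by dofetilide plus 5 SD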;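 further: thallium influx through hERG after potassium depolarization seen as dye fluorescence rise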
KCNK9 inh – human KCNK9 channel inhibition; Q9NPC2; HEK293 KCNK9, FluxOR thallium flux fluorescence; active compounds read low; B-score at 10 µM; AID 488922; 310,000 compounds, 1.2% hits;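 active means ratio B-score over 3 SD below the library mean, with starting fluorescence within 5 SD of its mean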;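 further: negative B-score means less thallium flux so channel inhibition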
Target sequence (Q9NPC2 whole entry, looked up): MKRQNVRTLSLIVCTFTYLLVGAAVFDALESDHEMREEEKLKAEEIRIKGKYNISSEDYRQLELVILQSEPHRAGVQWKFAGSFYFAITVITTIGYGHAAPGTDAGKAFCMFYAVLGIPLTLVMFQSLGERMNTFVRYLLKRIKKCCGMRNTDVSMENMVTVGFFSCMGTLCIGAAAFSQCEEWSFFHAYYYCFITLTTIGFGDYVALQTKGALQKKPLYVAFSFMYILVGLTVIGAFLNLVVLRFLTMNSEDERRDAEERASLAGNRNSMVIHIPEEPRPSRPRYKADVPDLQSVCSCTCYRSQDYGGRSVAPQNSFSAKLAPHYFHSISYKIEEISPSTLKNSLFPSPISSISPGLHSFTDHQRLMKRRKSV
KCNK3 block – human KCNK3 channel inhibition, primary screen. O14649. CHO-KCNK3 thallium flux, FluxOR fluorescence; active compounds read low. B-score at 10 µM. 340,000 compounds, 0.84% hits;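 active means B-score under library mean minus 4 SD, starting fluorescence ratio at most library mean plus 5 SD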;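 further: more negative B-score means stronger inhibition of thallium flux through KCNK3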
KCNQ1 block – blocks the human KCNQ1 potassium channel. CHO-K1 KCNQ1, FluxOR thallium flux fluorescence; active compounds read high. B-score at 10 µM. 310,000 compounds, 1.3% hits;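 active means compounds whose thallium flux B-score, printed positive for inhibition, exceeds three library SD while starting fluorescence stays within three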;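 further: channel opened by potassium depolarization with thallium stimulus after 20 min compound exposure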
KCNQ1 act – human KCNQ1 channel potentiation or activation; CHO-K1 KCNQ1, thallium flux FluxOR fluorescence; active compounds read high; 310,000 compounds, 0.35% hits; B-score at 10 µM;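 active means fluorescence ratio B-score, a plate-corrected score, at least three library SD, with initial intensity B-score within 5 SD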
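Medium – assay buffer, equal DMSO in all wells · Material – CHO-K1 cell line with stable KCNQ1 potassium channel expression · Signal – kinetic FluxOR thallium fluorescence, 10-s 1-Hz baseline, 110-s post-stimulus read · Compound – single concentration per compound, DMSO matched to controls · Schedule – 37 °C overnight plating, 90-min dark dye load, 20-min compound pretreatment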
KCNQ1 block val – reconfirmed blocker of the human KCNQ1 potassium channel | shares compounds with KCNQ1 block | KCNQ1 cell line, FluxOR thallium flux fluorescence | inhibition, % at 10 µM | 1,600 compounds, 93% hits | AID 588353;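 active means primary screen active, with duplicate mean exceeding buffer control mean plus 3 SD of buffer wells, cut at about 28% in these data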;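 further: 0% = buffer control ratio and 100% = XE991 inhibitor control ratio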
CHO KCNQ1 ctr – activity in parental CHO cells lacking KCNQ1 | shares compounds with KCNQ1 block | parental CHO-K1, FluxOR thallium flux fluorescence ratio; active compounds read low; zero means no signal rise above baseline | fluorescence ratio (Tl flux) at 10 µM | 1,600 compounds, 21% hits;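 active means mean of duplicate thallium-flux fluorescence ratios in parental host cells more than 5 SD below the buffer control mean, cut at about 0.38 in these data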;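 further: ratio is peak minus minimum fluorescence divided by baseline fluorescence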
KCNQ1 APC inh – blocks human KCNQ1 current in automated patch clamp. shares compounds with KCNQ1 block. KCNQ1-CHO cells. calls only at 10 µM. 490 compounds, 20% hits;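 active means KCNQ1 current drop exceeding 3 SD of negative control wells, seen in both duplicate runs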;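 further: steady state current during a 2 s step from -80 to +40 mV; negative values mean current inhibition and positive values mean potentiation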
KCNQ2 inh – rat KCNQ2 inhibition in KCNQ1 inhibitor specificity screen; 1,600 compounds, 71% hits; KCNQ2 cells, FluxOR thallium flux fluorescence; inhibition, % at 10 µM; AID 651746; shares compounds with KCNQ1 block;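 active means mean percent inhibition of the KCNQ2 thallium signal more than 5 SD above the buffer-only control wells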;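 further: KCNQ2 expressed in CHO cells; 0% = buffer control wells and 100% = XE-991 inhibitor control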
KCNQ1-KCNE1 inh – human KCNQ1/KCNE1 inhibition in KCNQ1 specificity screen | shares compounds with KCNQ1 block | KCNQ1/KCNE1 cells, FluxOR thallium flux fluorescence | inhibition, % at 10 µM | 1,600 compounds, 77% hits;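 active means mean percent inhibition of duplicate wells above the buffer-only control mean plus 3 SD of those controls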;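 further: 0% = buffer only wells and 100% = XE-991 inhibitor control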
* marks the source's active call; other numbers are inactive results; i = inactive; / = no result given; + = active, no number. Only some compounds are listed: those with a hit (about 3.1% of all), similar ones and a draw of the others.

SMILES | hERG protect | KCNK9 inh | KCNK3 block | KCNQ1 block | KCNQ1 act | KCNQ1 block val | CHO KCNQ1 ctr | KCNQ1 APC inh | KCNQ2 inh | KCNQ1-KCNE1 inh
O=[N+]([O-])c1c(Nc2cccc(O)c2)cc(Cl)c2nonc12 | -32.7 | -7.97* | i | 24* | i | 165.5* | 0.286* | / | 129.0%* | +
COc1ccccc1C1CCN(Cc2ccccc2)CC1 | -6.9 | i | i | i | i | / | / | / | / | /
CC(C)CNC(=S)N1CCN(C(c2ccccc2)c2ccccc2)CC1 | -7.8 | i | i | i | i | / | / | / | / | /
Cc1ccc(NC(=O)NNC(=O)CN2C(=O)COc3ccccc32)cc1 | -6.0 | i | i | i | i | / | / | / | / | /
NC(=O)[C@@H]1CCCN1Cc1c(C(=O)N2CCc3ccccc3C2)nc2ccc(Cl)cn12 | -11.4 | i | i | i | i | / | / | / | / | /
CC(=O)Oc1ccc([C@@H]2COc3c(ccc4c3C=CC(C)(C)O4)C2)c(OC(C)=O)c1 | -10.4 | i | i | 7* | i | 136.5* | 0.42 | / | 90.3%* | 78.0%*
CC1CN(S(=O)(=O)c2cccc(C(=O)Nc3ccccc3N3CCCCC3)c2)CC(C)O1 (configuration not stated) | -8.9 | i | i | 7* | i | 75.5* | 0.39 | / | 113.7%* | 87.5%*
CC1Cc2ccccc2N1C(=O)CNc1ccccc1N1CCCCC1 (configuration not stated) | -14.5 | i | i | 7* | i | 81.0* | 0.454 | / | 100.7%* | 86.0%*
CC1C(=O)Nc2ccc(S(=O)(=O)N3CCN(c4cccc(C(F)(F)F)c4)CC3)cc2NC1=O (configuration not stated) | -4.9 | i | i | i | i | / | / | / | / | /
COc1ccc(OC)c(NC(=O)Nc2c(O)ccc3ccccc23)c1 | -8.7 | i | i | 12* | i | 0.0 | 0.619 | / | i | 48.0%*
CCC(C)N(C(=O)COC(=O)c1ccccc1SCC(=O)N1CCCC1)C1CCS(=O)(=O)C1 (configuration not stated) | -10.9 | i | i | i | i | / | / | / | / | /
CCCCCNC(=O)c1cccc(S(=O)(=O)N2CC3(C)CC2CC(C)(C)C3)c1 (configuration not stated) | -12.9 | i | i | 7* | i | 86.5* | 0.501 | / | i | 87.5%*
Cc1cc(C2(c3ccc(O)c(C)c3)C(=O)Nc3ccccc32)ccc1O | -6.3 | i | i | 7* | i | 0.0 | 0.472 | / | i | i
CCOc1ccccc1NC(=O)C(OC(=O)c1ccccc1)c1ccccc1 (configuration not stated) | -2.1 | -6.9* | i | 6* | i | 89.5* | 0.403 | i | 107.0%* | 126.0%*
CC1=CC(C)C(/C=N/N=C(N)N)C(C)C1 (configuration not stated) | -11.3 | i | i | i | i | / | / | / | / | /
CC1CCN(C(=O)c2cc3nc(-c4ccccc4)cc(-c4ccccc4)n3n2)CC1 | -14.5 | i | i | 6* | i | 112.5* | 0.438 | i | 107.7%* | 182.5%*
CN1/C(=C/C=C(C#N)C#N)C(C)(C)c2ccccc21 | -44.2 | i | i | 25* | i | + | 0.122* | / | i | i
O=C(Nc1nc(-c2cccs2)c(C(=O)C(F)(F)F)s1)c1ccccc1 | -12.3 | i | i | 7* | i | 25.0* | 0.476 | / | i | i
COc1ccc(-c2cc(-c3ccccc3)nc(Cl)n2)cc1OC | -5.5 | i | i | 8* | i | 131.0* | 0.45 | i | 128.0%* | 166.0%*
O=C1c2ccsc2SCCN1Cc1c(Cl)cccc1Cl | -11.6 | i | i | 8* | i | 69.0* | 0.422 | / | 79.0%* | 86.0%*
